A selection: hits, their analogues and other compounds. The true share with any hit is near 5.8%.
NCF1 inh = p47phox/p22phox peptide binding inhibitors, primary screen, biochemical, uHTS, NADPH oxidase regulatory subunit. Neutrophil cytosol factor 1 (Homo sapiens), P14598. fluorescence polarization, 2 h. inhibition, % at 24.7 µM. 220,000 compounds, 0.53% hits. AID 1274, 2008;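 active = inhibition above about 30%, limit read from the data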;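 note: 0% = p47phox with labelled peptide and 100% = labelled peptide alone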
Target sequence (P14598 whole entry, looked up): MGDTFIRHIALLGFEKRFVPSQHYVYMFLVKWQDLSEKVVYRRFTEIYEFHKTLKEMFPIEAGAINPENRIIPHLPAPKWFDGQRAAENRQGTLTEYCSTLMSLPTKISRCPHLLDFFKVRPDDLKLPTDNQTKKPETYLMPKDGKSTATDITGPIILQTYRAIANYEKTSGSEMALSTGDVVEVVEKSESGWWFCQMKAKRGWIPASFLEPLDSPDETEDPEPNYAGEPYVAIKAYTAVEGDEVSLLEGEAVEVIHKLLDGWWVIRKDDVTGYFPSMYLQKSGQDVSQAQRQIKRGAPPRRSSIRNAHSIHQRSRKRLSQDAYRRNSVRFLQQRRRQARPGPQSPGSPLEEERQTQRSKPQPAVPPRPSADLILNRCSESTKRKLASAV
ROMK mod = ROMK potassium channel modulators, primary screen, cell-based, thallium flux, MLSMR library | B-score at 10 µM | Tet-inducible ROMK, thallium flux fluorescence; actives lie on both sides | ATP-sensitive inward rectifier potassium channel 1 (Homo sapiens), P48048 | AID 1918, 2009 | 130,000 compounds, 2% hits;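 active = signal ratio slope over the read window, or its plate-corrected B-score, at least 3 SD from the plate mean, either direction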;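 note: B-score of the F/F0 ratio slope over 7 to 12 s after thallium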
14-3-3 Bad inh = inhibitors of 14-3-3 zeta/Bad binding, primary screen, biochemical, TR-FRET, bovine 14-3-3 zeta; TR-FRET 14-3-3zeta/Dy647-pBad peptide displacement, 1 h; AID 781, 2007; inhibition, % at 21.7 µM; 220,000 compounds, 0.71% hits;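 active = inhibition above about 70%, limit read from the data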;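 note: 0% = full 14-3-3 plus peptide FRET controls and 100% = background without 14-3-3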
RBBP9 inh = human RBBP9 inhibitors, primary screen, biochemical, fluorescence polarization, FP-Rh probe, HTS. recombinant RBBP9. 220,000 compounds, 0.2% hits. Serine hydrolase RBBP9 (Homo sapiens), O75884. inhibition, % at 7.94 µM. AID 1515, 2009;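 active = inhibition above the campaign mean of all tested compounds plus 3 SD, cut at about 14% in these data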;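 note: plate controls were DMSO wells with RBBP9 for no effect and wells lacking RBBP9 protein for full effect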
Target sequence (O75884 whole entry, looked up): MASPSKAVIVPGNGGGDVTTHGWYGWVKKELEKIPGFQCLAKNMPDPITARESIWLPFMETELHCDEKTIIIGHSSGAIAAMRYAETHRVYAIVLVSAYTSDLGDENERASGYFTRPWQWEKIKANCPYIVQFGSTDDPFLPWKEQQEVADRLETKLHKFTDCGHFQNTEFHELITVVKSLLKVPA
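Material: RBBP9 protein. Amount: RBBP9 at 2.5 µM in dispensed solution, before mixing. Schedule: 30 min then 45 min, 25 °C. Medium: Tris buffer pH 8.0, NaCl, Pluronic. Measured by: fluorescence polarization. Measure: percent inhibition from mP, scaled between DMSO and no-protein wells. Replication: one well per compound.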
WT yeast gro inh = growth inhibition of WT strain, primary screen, mitochondrial fusion inhibitor project, WT and mutant strains, chemical genetic | mitochondrial fusion phenotypic screen | inhibition, % at 10 µM | 190,000 compounds, 2.1% hits | AID 1362, 2008; in the data active = inhibition above about 58%; tested in S. cerevisiae
KCC2 mod = KCC2 cotransporter modulators, thallium flux, primary screen, cell-based, HEK293 KCC2, FluoZin-2 fluorescence, MLSMR | KCC2 cells, thallium flux FluoZin-2 fluorescence | 190,000 compounds, 2.2% hits | Solute carrier family 12 member 5 (Homo sapiens), Q9H2X9 | B-score of Tl+ flux slope (higher = more flux/activation; lower = inhibition) at 10 µM;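 active = thallium flux slope and its plate-corrected score both differing from the plate sample mean at a set confidence after two filtering rounds, in either direction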;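 note: slope of fluorescence scaled to starting intensity during 10 to 20 s after thallium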
The depositor's hits bear a star; . = no result given; [ ] = dose if it differs, or a comment.

SMILES	NCF1 inh	ROMK mod	14-3-3 Bad inh	RBBP9 inh	WT yeast gro inh	KCC2 mod
CCCCN(C)C(=O)c1cc2c(s1)-c1ccccc1S(=O)(=O)C2	-7.6	0.26	6.8	0.0	.	0.95
CN1CCN(CCCNC(=O)c2ccc(/C=C3\Sc4ccccc4N(Cc4ccccc4F)C3=O)cc2)CC1	86.4*	-1.13	85.7*	-8.6	49.0	0.56
CN(Cc1ccc(OC(F)F)cc1)Cc1nc2c(Br)cc(Br)cc2c(=O)[nH]1	-54.5	1.04	-1.1	-3.8	69.8*	1.34
COc1ccc(-c2cc(-c3cccs3)nc3sc(C#N)c(N)c23)cc1	-24.0	.	-3.3	-1.9	6.0	0.512
COc1ccc(NS(=O)(=O)c2ccc3c(c2)CCO3)cc1	-82.6	-0.463	73.8*	-7.2	.	0.433
CCCCCOc1ccc2oc(=O)c3c(c2c1)CCCN3C(=O)CN1CCCC(C(=O)OCC)C1 (stereo unspecified)	-7.3	-1.31	20.4	-1.8	80.4*	-0.0147
O=C1NC(=S)S/C1=C\C=C\c1ccc([N+](=O)[O-])o1	-19.5	.	87.0*	7.7	.	2.19
O=C(Nc1nc2ccc(F)cc2s1)c1cccs1	-10.7	1.02	-9.8	-2.8	26.1	-0.124
O=c1cc(-c2ccco2)oc2c1ccc1ccccc12	-19.2	-0.217	76.7*	-6.3	20.3	0.66
O=C1CC(c2ccc(F)cc2)Sc2nc(C34CC5CC(CC(C5)C3)C4)nn21 (stereo unspecified)	-0.8	.	5.3	-3.9	18.9	0.468
CCOC(=O)c1cc(C#N)c(SCC(=O)O)[nH]c1=O	2.9	0.0657	30.5	3.1	-6.2	0.198
Cc1cccc(N=N/C(=C\O)C(=O)c2ccc(Br)cc2)c1	-8.9	0.756	-6.5	-8.9	96.5*	0.872
CC1=NN(C(=O)c2ccccc2)C(O)(c2ccc(Br)cc2)C1 (stereo unspecified)	0.9	.	3.8	-7.0	.	-0.522
Cc1cc(C)c2c(N)c(C(=O)NN3CC(=O)N(c4ccccc4)CC3=O)sc2n1	-9.2	.	-0.6	1.7	.	1.3
NC(=O)c1ccc(NC(=O)COC(=O)c2c3c(nc4ccccc24)/C(=C\c2cccs2)CCC3)cc1	-87.4	0.489	-19.0	-50.9	75.5*	0.931
O=C(O)c1ccc(N2C(=O)/C(=C/c3ccc(-c4ccc([N+](=O)[O-])cc4)o3)C=C2c2ccccc2)cc1	-38.9	-0.0402	93.7*	-5.9	16.3	-1.88
CCn1c(-c2csc3c2CCCC3)n[nH]c1=S	-5.3	-1.25	-17.4	-5.8	-1.0	2
Oc1ccc(Nc2nc(-c3ccc4ccccc4c3)cs2)cc1	6.7	.	-4.8	-0.1	58.2	0.109
CCOc1ccccc1N1CCN(C(=O)c2ccncc2)CC1	-14.7	.	-10.2	-1.3	9.4	-1.74
CC1=NN(c2ccc(Cl)c(C(=O)O)c2)C(=O)/C1=C\c1ccc(-c2ccc(C(=O)O)cc2)o1	-16.3	1.45	-24.9	-8.1	-5.9	0.123
COc1cc(-c2nnc(-c3ccccc3)o2)cc(OC)c1OC	32.1*	-1.13	7.4	1.2	-9.8	-1.29
O=C(Oc1ccc(-c2nnco2)cc1)N1CCCCC1	5.0	.	3.4	-1.9	1.8	0.351
Cn1cc(CNCc2ccccc2OCC(O)CN2CCc3ccccc3C2)cn1 (stereo unspecified)	3.8	.	-9.6	2.4	7.5	0.0469
COC(=O)c1ccc2c(=O)n(CC3CCCO3)c(SCC(=O)Nc3ccc(OC)cc3OC)nc2c1 (stereo unspecified)	30.8*	.	12.2	1.1	.	1.11
Cc1ccc(Nc2nc(-c3c(C)nc4ncccn34)cs2)cc1	-17.3	.	8.2	-0.4	-3.8	0.0294
SMILES	NCF1 inh	ROMK mod	14-3-3 Bad inh	RBBP9 inh	WT yeast gro inh	KCC2 mod
O=c1cc(C(Cl)(Cl)Cl)oc2c1ccc1ccccc12	-14.9	-1.1	-6.0	-0.5	78.2*	0.285
CC(NC(=O)COC(=O)/C=C/c1ccc(Cl)cc1)c1ccccc1 (stereo unspecified)	3.2	-0.255	-0.6	3.5	4.0	-0.868
CC(C)CCn1c(=O)c2ccccc2n2c(CN3C(=O)NC4(CCC(C)CC4)C3=O)nnc12 (stereo unspecified)	-6.7	4.03*	-7.8	-4.2	15.9	-0.0436
O=C(O)c1cc(-c2ccco2)nc2ccccc12	-12.0	.	11.7	-6.8	-4.9	-0.23
CCOc1ccc(N2C(=O)Nc3ccccc3C2(O)C(=O)N2CCN(c3ccccn3)CC2)cc1 (stereo unspecified)	0.0	0.658	3.1	-0.8	1.8	0.215
CCOC(=O)COc1cc(-n2c(=S)[nH]c3cc(OC)c(OC)cc3c2=O)c(Cl)cc1Cl	37.4*	-0.169	-13.0	-10.1	-3.3	-0.199
O=C1CSC(c2ccccc2Br)N1c1ccc(Cl)cn1 (stereo unspecified)	4.2	.	-17.2	-10.0	67.2*	0.398
Cc1cc(C)n(CC(O)Cn2c3ccc(Br)cc3c3cc(Br)ccc32)c(=O)n1 (stereo unspecified)	-30.7	0.535	3.2	-14.0	91.3*	-0.0395
CCCCCCCCCCCNC(=O)c1ccoc1C	-37.9	-0.505	6.3	3.5	75.9	0.0291
O=C(NNS(=O)(=O)c1ccccc1F)c1sccc1-n1cccc1	1.7	-0.0106	-5.3	-0.6	-21.8	-0.343
O=S(=O)(NCc1ccccc1Cl)c1cccs1	4.6	0.446	-8.8	0.8	-9.0	0.179
CCOc1ccccc1N1CCN(Cc2cccc(OC)c2O)CC1	0.8	.	73.5*	4.1	10.1	-1.03
COC(=O)c1ccccc1NC(=O)Cn1nc2n(C)c3ccccc3n2c(=O)c1=O	0.0	.	93.0*	-9.7	-19.6	0.372
N#CC(C#N)=c1ccc2c(c1)NC1(CCCCC1)N=2	132.5*	-1.3	-40.6	-3.8	43.4	-0.719
O=C(NCc1cccs1)C1CC(c2ccccc2O)=NO1 (stereo unspecified)	-3.6	.	-20.7	4.7	1.0	0.155
CNC(=O)OCc1cccc(COC(=O)NC)n1	39.1*	-0.301	30.6	-1.3	13.1	.
COC(=O)c1[nH]c2ccc(F)cc2c1NS(=O)(=O)c1ccc(F)c(C)c1	-20.7	0.00526	-1.8	4.9	2.5	-0.973
CC(C)COn1c(=S)[nH]c2ccccc2c1=O	-0.8	.	-13.0	-3.8	12.1	49*
CCCCNC(=O)c1cc2ccccc2s1	1.5	-1.98	5.3	-4.7	16.6	-0.252
O=C(NCCCl)Nc1cccnc1Cl	1.8	-0.155	-10.9	-3.0	-3.6	.
FC(F)(F)c1cnc(NNC(=S)Nc2ccc(Cl)cc2)c(Cl)c1	-12.6	1.23	2.0	-6.9	75.6	30.1*
Cc1nc(CN(C)C(=O)c2cc(COc3c(F)cccc3F)on2)cs1	2.6	1.01	-3.4	0.1	-15.3	-2.78
CSc1nc(C(=O)N2CCc3c([nH]c4ccccc34)C2c2ccccn2)cs1 (stereo unspecified)	-6.5	0.423	5.1	-6.2	58.9*	-0.723

Compound activity (PubChem BioAssay)
